The values that follow come from PubChem BioAssay.

A short description of assay [1]: OD615 S. cerevisiae growth inhibition, permissive medium, pilot counter-assay, permissive growth control for S. cerevisiae lifespan shortening project (AID 705;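 active = growth inhibition above 25% in both replicates, a cutoff set 3 SD above the mean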). Particulars: OD615, 24 h, at 10 µM, hits give high values. The procedure, abridged: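 Material: engineered DeaD yeast; compound dosing: one dose 10 µM, DMSO 0.25% final; measure: yeast growth inhibition indicated by reduced 24 h OD615; detection: OD615 turbidity read; incubation: cells pre-grown 4 h, then 24 h compound exposure, 30 °C humidified; medium: permissive synthetic complete medium with raffinose and galactose carbon sources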

The nature of assay [2]: Restrictive medium S. cerevisiae growth inhibition, OD615, pilot screen of yeast lifespan reduction project, restrictive growth control (AID 706;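 active = growth inhibition above a set limit, 3 SD over mean compound inhibition, in both replicates, cut at about 43% in these data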;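 also: modified DeaD lifespan yeast strain shifted to restrictive glucose medium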). The note with it: OD615, 48 h, at 10 µM, hits give high values. In a few lines:
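material = engineered S. cerevisiae DeaD strain | medium = glucose-based CSMM-D restrictive medium | times = 4 h pre-incubation, 48 h exposure at 30 °C | technique = OD615 absorbance reading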

Assay [3] in a line: viability gain of MRP-1-high H69AR cells under doxorubicin, pilot screen, MRP-1 activator project, CellTiter-Glo, duplicate (AID 807).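 Also: compound pretreatment 18-22 h then 72 h combined with doxorubicin; 0% = doxorubicin alone and 100% = vehicle without doxorubicin.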 The note with it: H69AR viability with doxorubicin, CellTiter-Glo luminescence; at 10 µM; hits give high values. In general terms: Cellular ATP, detected with luciferase, serves as a proxy for viable cell number.
The nature of assay [4]: growth suppression of beta-catenin knockout HCT116, pilot screen, human colon tumor cells (AID 823;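 active = cell viability at or below a set limit in both duplicate runs, the limit being the all-compound median minus 4 SD, cut at about 23% in these data, passing the limit was not always enough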;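 also: 0% = wells killed by 20 µM Hyamine and 100% = untreated DMSO cell wells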). Particulars: CellTiter-Glo, 60 h, at 10 µM, hits give low values.
Assay [5] can be described thus: growth suppression of PTEN-deleted HCT116, pilot screen, cell-based, HCT116 clonal line, CellTiter-Glo (AID 824;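 active = viability at or below 27.92% in each of two runs, the all-compound median minus 4 SD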;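 also: 0% = 20 µM Hyamine control and 100% = vehicle cell control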). The note with it: 60 h, at 10 µM, hits give low values.
Assay [6] can be described thus: inhibitors of the yeast RAM network, pilot screen, dse1pr::URA3 reporter, 5-FOA selection (AID 869;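 active = inhibition over a set limit, the all-compound mean plus 3 SD, in both replicate runs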;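 also: 0% = DMSO wells with no growth and 100% = 10 µM 1-NA-PP1 with full growth; RAM network block rescues cells from 5-FOA so hits raise OD615 growth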). Particulars: S. cerevisiae dse1pr::URA3 5-FOA growth, OD615, 2 d; at 10 µM; hits give high values; strain carries analog-sensitive mutant Cbk1 kinase.
The nature of assay [7]: RAM signaling pathway blockade in yeast – S. cerevisiae, Pdr1DBD-CYC8 efflux-inhibited sensitized strain, primary screen (AID 1298;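 active = RAM network inhibition above 8.4% in each of two replicates, 3 SD over the compound average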;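 also: 0% = DMSO untreated cells without growth and 100% = 10 µM 1-NA-PP1 full growth; higher means more yeast growth rescued from 5-FOA killing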). The note with it: S. cerevisiae cbk1-as DSE1-URA3 strain, 5-FOA growth OD615, 2 d; at 50 µM; hits give high values.

A number with no mark means an inactive call. Results filed as inconclusive are left out. Calls of active or inactive are those of the source.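 The calls were made as follows, unless noted: active = viability increase at or above a cutoff of the median across tested compounds plus 3 SD (cut at about 8.5% in these data, passing the limit was not always enough); inconclusive = some gains above the cutoff, reason not given; inactive = the rest.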

As to `Cc1ccc(CNC(=O)CCS(=O)(=O)c2cccc3nsnc23)cc1`, the growth inhibition in assay [1] was -2.81%; in assay [2], -1.48%. The viability increase in assay [3] is -1.57%. In addition, the viability was 103% in assay [4] and 104% in assay [5]. The inhibition in assay [6] is 1.64%. Besides, the RAM network inhibition in assay [7] is 6.91%.
As to `O=C(C1CC1)N1CCc2cc(Br)cc(S(=O)(=O)NCCCN3CCCC3)c21`, the growth inhibition is -9.22% in assay [1] and -4.36% in assay [2]. Further, the viability increase in assay [3] is -2.47%. For the same compound, the viability in assay [4] is 87.6%; in assay [5] it was 86.3%. Besides, the inhibition in assay [6] is 0.08%. Moreover, the RAM network inhibition in assay [7] is 5.37%.
As for `CCOC(=O)C1CCCN(C(=O)CN(c2ccc(OC)cc2)S(=O)(=O)c2c(C)noc2C)C1` (stereo not drawn), the growth inhibition is -7.31% in assay [1] and -7.06% in assay [2]. Besides, the viability increase in assay [3] was -2.84%. Moreover, the viability in assay [4] was 102%; in assay [5] it was 93.8%. For the same compound, the inhibition in assay [6] was 1.58%. Also, the RAM network inhibition in assay [7] is 1.13%.
Consider `O=C(NC1=NCCS1)c1csc2ccccc12`, for which the growth inhibition is -9.29% in assay [1] and 27.3% in assay [2]. Further, in assay [3], the viability increase is -3.86%. Further, the viability in assay [4] is 74%; in assay [5], 79%. Also, the inhibition in assay [6] is 1.16%. For the same compound, the RAM network inhibition in assay [7] was 1.26%.
`CCC(CC)C(=O)N1c2ccc(F)cc2CCC1C` (stereo not drawn): the growth inhibition in assay [1] is -16.6%; in assay [2], -10.7%. For the same compound, the viability increase in assay [3] was -0.23%. Further, the viability in assay [4] is 95.3%; in assay [5] it was 93.9%. Further, the inhibition in assay [6] is 1.31%. Further, the RAM network inhibition in assay [7] is 1.96%.
As to `O=C(O)CCC(=O)NCc1ccc2[nH]c3c(c2c1)CCCC3`, the growth inhibition in assay [1] was -13.2%; in assay [2], 3.53%. Moreover, the viability increase in assay [3] is 0.95%. Moreover, the viability in assay [4] is 101%; in assay [5], 96.5%. Besides, the inhibition in assay [6] is 1.51%. The RAM network inhibition in assay [7] was 4.69%.
Take `CCC(=O)Nc1c2c(nn1-c1ccc(OC)cc1)CS(=O)C2` (stereo not drawn): the values for the growth inhibition in assay [1] and in assay [2] were -6.53% and 5.54%, respectively. For the same compound, the viability increase in assay [3] was 0.56%. Moreover, the results for the viability in assay [4] and in assay [5] were 102% and 94.1%, respectively. Besides, in assay [6], the inhibition is 1.37%. The RAM network inhibition in assay [7] is 2.55%.
Turning to `COc1ccccc1C1NC(=O)NC(C)=C1C(=O)OC1CCCCC1` (stereo not drawn), the growth inhibition in assay [1] was -4.16%; in assay [2] it was -6.71%. For the same compound, the viability increase in assay [3] is 0.87%. For the same compound, the viability in assay [4] is 97.5%; in assay [5], 92.3%. For the same compound, the inhibition in assay [6] was 2.65%. Further, in assay [7], the RAM network inhibition was 2.9%.
For the compound `COC(=O)c1c(NC(=O)CCN2CCOCC2)sc2c1CCCC2`, the growth inhibition in assay [1] is -1.47%; in assay [2], -2.81%. Moreover, the viability increase in assay [3] was -6.91%. Moreover, the viability was 88.4% in assay [4] and 89.7% in assay [5]. Besides, the inhibition in assay [6] is 0.935%. For the same compound, in assay [7], the RAM network inhibition was 4.32%.
`COc1ccc(S(=O)(=O)Nc2ccc3oc(C)c(C(=O)O)c3c2)cc1`: the growth inhibition in assay [1] is 3.11%; in assay [2], -3.25%. Moreover, the viability increase in assay [3] was -2.36%. Further, the viability in assay [4] was 95.5%; in assay [5], 91.2%. Moreover, in assay [6], the inhibition is 1.54%. In addition, in assay [7], the RAM network inhibition is 3.39%.
In the case of `O=C(Cn1nc(-c2ccccc2)ccc1=O)N1CCOCC1`, the growth inhibition in assay [1] was 4.29%; in assay [2], 8.44%. The viability increase in assay [3] is -0.71%. In addition, the viability in assay [4] is 96%; in assay [5], 108%. Further, in assay [6], the inhibition is -0.155%. Besides, the RAM network inhibition in assay [7] was 0.21%.
Take `C=CCn1c(C)c(C(C)=O)c(SC)nc1=S`: the figures for the growth inhibition in assay [1] and in assay [2] were -2.37% and 17.1%, respectively. For the same compound, the viability increase in assay [3] was -1.99%. Moreover, the figures for the viability in assay [4] and in assay [5] were 101% and 99.8%, respectively. Moreover, in assay [6], the inhibition was 0.34%. The RAM network inhibition in assay [7] is 5.32%.
With `COc1ccccc1N1CCN(Cc2cc(Br)c(O)c3ncccc23)CC1`, the growth inhibition in assay [1] is 96.8% (active); in assay [2] it was 98.6% (active). For the same compound, the viability increase in assay [3] is -6.58%. In addition, the viability in assay [4] is 6.37% (active); in assay [5], 6.17% (active). In assay [6], the inhibition was -0.8%. Further, in assay [7], the RAM network inhibition was -1.73%.
Regarding `O=C(c1oc(=O)c2ccccc2c1-c1ccccc1)N1CCN(C2CCCCC2)CC1`, the growth inhibition in assay [1] was -7.33%; in assay [2], -0.045%. The viability increase in assay [3] was -1.86%. Besides, the results for the viability in assay [4] and in assay [5] were 95.5% and 97.4%, respectively. In addition, the inhibition in assay [6] was 1.16%. The RAM network inhibition in assay [7] was 6.22%.
Regarding `CCC/C(O)=C1\C(=O)CC(C)(C)CC1=NCCO`, the growth inhibition was 1.41% in assay [1] and 11.1% in assay [2]. In addition, the viability increase in assay [3] is -0.35%. The results for the viability in assay [4] and in assay [5] were 91.9% and 98.6%, respectively. Also, the inhibition in assay [6] was 2.65%. Further, in assay [7], the RAM network inhibition is 3.31%.
Regarding `COc1cccc(CNC(=O)Cn2cc3c(n2)CCCCC3)c1`, the growth inhibition is -12.5% in assay [1] and -19.7% in assay [2]. In addition, the viability increase in assay [3] was -1.29%. In addition, the values for the viability in assay [4] and in assay [5] were 92.3% and 85.9%, respectively. The inhibition in assay [6] is 1.56%. Besides, the RAM network inhibition in assay [7] was 1.81%.
In the case of `O=S(=O)(CCc1nnc(-c2ccccc2)o1)c1ccc2ccccc2c1`, the growth inhibition in assay [1] was -16.3%; in assay [2] it was -6.19%. Moreover, the viability increase in assay [3] is -1.86%. Further, the viability in assay [4] is 89.8%; in assay [5], 91.8%. For the same compound, the inhibition in assay [6] is 1.96%. Moreover, in assay [7], the RAM network inhibition was 10.4%.
On to `O=c1cc(N2CCOCC2)[nH]c(=O)n1-c1ccc(Cl)cc1`, for which the growth inhibition in assay [1] is -5.36%; in assay [2], -6.01%. Moreover, in assay [3], the viability increase is -1.67%. For the same compound, the viability in assay [4] was 105%; in assay [5], 97.2%. Further, the inhibition in assay [6] was 1.17%. For the same compound, the RAM network inhibition in assay [7] is 1.09%.
Turning to `O=C(CC1SC(=Nc2ccccc2)N(CCCO)C1=O)Nc1ccc(Cl)cc1` (stereo not drawn), the growth inhibition in assay [1] was -6.75%; in assay [2] it was -7.97%. For the same compound, the viability increase in assay [3] is -6.7%. In addition, the viability was 48.1% in assay [4] and 42.1% in assay [5]. For the same compound, in assay [6], the inhibition was 0.52%. Further, the RAM network inhibition in assay [7] is 1.29%.
For the compound `CCn1nnnc1-c1ccc(OC)c(S(=O)(=O)NCCc2ccccc2)c1`, the growth inhibition is 2.78% in assay [1] and 2.87% in assay [2]. The viability increase in assay [3] was 0.85%. The viability in assay [4] was 93.5%; in assay [5], 97.3%. Moreover, the inhibition in assay [6] was 0.03%. The RAM network inhibition in assay [7] was 1.98%.
For `COc1ccc(CN(C)C2CCCCC2)cc1`, the growth inhibition is -16.4% in assay [1] and -4.68% in assay [2]. For the same compound, the viability increase in assay [3] is 0.58%. Also, the viability in assay [4] is 95.9%; in assay [5] it was 99%. For the same compound, in assay [6], the inhibition is 1.12%. The RAM network inhibition in assay [7] was 4.95%.
In the case of `Cc1cc(C)n2nc(C(=O)Oc3ccc4c(c3)OCO4)nc2n1`, the results for the growth inhibition in assay [1] and in assay [2] were -3.75% and -24%, respectively. In addition, the viability increase in assay [3] was -1.75%. The results for the viability in assay [4] and in assay [5] were 99% and 104%, respectively. Also, in assay [6], the inhibition is 1.7%. Also, in assay [7], the RAM network inhibition was 3.06%.
In the case of `Cn1cccc1Cc1nnc(SCC(=O)NCCc2ccccc2)n1-c1ccc(F)cc1`, the growth inhibition was -6.41% in assay [1] and 5.7% in assay [2]. Further, the viability increase in assay [3] is -2.38%. Moreover, the viability in assay [4] is 93.7%; in assay [5] it was 93.3%. Besides, the inhibition in assay [6] is 2.35%. Moreover, the RAM network inhibition in assay [7] is 5.42%.
Consider `CC(=O)N1CCC(N(CCN2CCOCC2)C(=O)Nc2ccc(Cl)c(Cl)c2)CC1`, for which the growth inhibition in assay [1] was -8.97%; in assay [2], -0.8%. Besides, the viability increase in assay [3] is -1.49%. Also, the viability in assay [4] was 97%; in assay [5] it was 95.6%. Moreover, in assay [6], the inhibition was 2.5%. For the same compound, the RAM network inhibition in assay [7] was 1.45%.

For orientation: viability means a read-out of living cells in per cent, often relative to untreated cells. In general, inhibition refers to the change of the read-out against control, counted positive when it falls.
